What was measured:
HT-29 = assay: Cytotoxicity against human HT-29 cells; type: functional, cell-based
Outline: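 HT-29 human colon cancer cells treated with serial dilutions of test samples. IC50 derived by nonlinear regression. Measured in triplicate in two independent experiments. Paclitaxel served as positive control.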

[1] = target: T1, Solute carrier family 2, facilitated glucose transporter member 1 (Homo sapiens) (UniProt P11166); assay: Inhibition of GLUT-1 in human H1299 cells assessed as 2-deoxy-D-[3H]glucose uptake at 30 uM incubated for 15 mins prior to 2-deoxy-D-[3H]glucose challenge measured after 10 mins by liquid scintillation counting analysis (reference value: 100%); type: cell-based; parameters: scale not given: the % may be the effect or the level left
T1 sequence (whole entry): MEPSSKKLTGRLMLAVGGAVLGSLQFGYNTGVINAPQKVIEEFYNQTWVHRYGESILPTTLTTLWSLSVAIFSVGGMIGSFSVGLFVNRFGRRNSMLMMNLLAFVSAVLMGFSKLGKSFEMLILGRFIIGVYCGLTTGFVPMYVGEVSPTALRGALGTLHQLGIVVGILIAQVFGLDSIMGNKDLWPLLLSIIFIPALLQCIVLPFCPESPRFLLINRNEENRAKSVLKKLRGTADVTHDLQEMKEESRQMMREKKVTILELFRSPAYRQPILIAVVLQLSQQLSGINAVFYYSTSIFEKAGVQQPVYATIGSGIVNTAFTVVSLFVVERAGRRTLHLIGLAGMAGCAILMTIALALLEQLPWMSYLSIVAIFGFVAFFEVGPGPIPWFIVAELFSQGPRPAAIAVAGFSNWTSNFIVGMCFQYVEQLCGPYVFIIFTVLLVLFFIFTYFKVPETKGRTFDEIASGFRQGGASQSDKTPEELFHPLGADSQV
Outline: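 Before dosing, H1299 human lung cancer cells were washed and held in serum-free DMEM for 2 h at 37 °C in 10% CO2, then in KRP buffer for 30 min at 37 °C. Compound was added at 30 μM final and incubated 15 min at 37 °C. Uptake was started with 37 MBq/L 2-deoxy-3H glucose plus 1 mM glucose (final) and stopped after 10 min by three cold PBS washes. Cells were NaOH-lysed and lysate radioactivity read by scintillation counting. Vehicle served as negative control and WZB117 (30 μM) as positive control. n = 3.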

P388 = assay: Cytotoxicity against mouse P388 cells; type: functional, cell-based

Activity [1] [%] | SMILES | IC50 (HT-29) | IC50 (P388) [µM]
58.7 | O=C1C[C@@H]2/C(=C(O)\C=C\c3ccccc3)C(=O)C=C[C@@H]2O1 [CRYPTOCARYONE] | 0.32 µM | 0.04
– | O=C1C[C@@H]2C3=C(C=C[C@@H]2O1)O[C@@H](c1ccccc1)CC3=O [CRYPTOCARYANONE A] | 10.9 µM | –
– | O=C1CCC[C@@H]2C[C@H](C[C@](O)(CCc3ccccc3)O2)c2c(cc(O)c(C(=O)/C=C/c3ccccc3)c2O)O1 | > 10 µM | –
– | O=C1C[C@@H]2C3=C(O[C@H](c4ccccc4)CC3=O)[C@@H]3[C@H]([C@@H]2O1)[C@H]1C[C@@H]2OC(=O)C[C@@H]2[C@@]3(C(=O)/C=C/c2ccccc2)C1=O | > 10 µM | –
– | O=C(/C=C/c1ccc(O)cc1)OCCCCCCCCCCCCCCCCOC(=O)/C=C/c1ccc(O)cc1 | > 10 µM | –
15.7 | O=C(Oc1cccc(F)c1OC(=O)c1cccc(O)c1)c1cccc(O)c1 | – | –
– | O=C1C[C@@H]2C3=C(O[C@H](c4ccccc4)CC3=O)[C@@H]3[C@@H]([C@@H]4C=C5O[C@H](c6ccccc6)CC(=O)[C@@]53[C@H]3CC(=O)O[C@@H]43)[C@@H]2O1 | > 10 µM | –
– | CC(=O)O[C@H]1C(=O)[C@@]2(C)[C@H]([C@H](OC(=O)c3ccccc3)[C@]3(O)C[C@H](OC(=O)[C@H](O)[C@@H](NC(=O)c4ccccc4)c4ccccc4)C(C)=C1C3(C)C)[C@]1(OC(C)=O)CO[C@@H]1C[C@@H]2O [PACLITAXEL] | > 10 µM | –
– | O=C(O)C[C@H]1CC=CC(=O)/C1=C(O)/C=C/c1ccccc1 | > 10 µg/mL | –

From ChEMBL document CHEMBL3124898, “Constituents of an extract of Cryptocarya rubra housed in a repository with cytotoxic and glucose transport inhibitory effects” (J Nat Prod, 2014)
